The test system of data set [1] is CC(=O)OCC1=C(C(=O)O)N2C(=O)[C@@H](NC(=O)Cc3cccs3)[C@H]2SC1. The data set is described as follows: (§1) Ratio of Kcat to Km for Escherichia coli BL21(DE3) wild-type VIM-2 beta-lactamase by spectrophotometer.
The test system of data set [2] is CO/N=C(\C(=O)N[C@@H]1C(=O)N2C(C(=O)O)=C(COC(C)=O)CS[C@H]12)c1csc(N)n1. The data set is described as §1.
The subject of data set [3] is CO/N=C(\C(=O)N[C@@H]1C(=O)N2C(C(=O)[O-])=C(C[N+]3(C)CCCC3)CS[C@H]12)c1csc(N)n1. The data set is described as §1.
The subject of data set [4] is C[C@@H](O)[C@H]1C(=O)N2C(C(=O)O)=C(SCCNC=N)C[C@H]12. Described as §1.
The test system of data set [5] is CC(C)(O/N=C(\C(=O)N[C@@H]1C(=O)N2C(C(=O)[O-])=C(C[n+]3ccccc3)CS[C@H]12)c1csc(N)n1)C(=O)O. The data set is described as follows: (§2) Activity of Escherichia coli BL21(DE3) wild-type VIM-2 beta-lactamase by spectrophotometer.
Data set [6] relates to CO/N=C(\C(=O)N[C@@H]1C(=O)N2C(C(=O)O)=C(COC(C)=O)CS[C@H]12)c1csc(N)n1. Described as §2.
Data set [7] has as its system CO/N=C(\C(=O)N[C@@H]1C(=O)N2C(C(=O)[O-])=C(C[N+]3(C)CCCC3)CS[C@H]12)c1csc(N)n1. Described as §2.
The subject of data set [8] is C[C@@H](O)[C@H]1C(=O)N2C(C(=O)O)=C(SCCNC=N)C[C@H]12. The description is as §2.
The subject of data set [9] is C[C@@H](O)[C@H]1C(=O)N2C(C(=O)O)=C(S[C@@H]3CN[C@H](C(=O)N(C)C)C3)[C@H](C)[C@H]12. The data set is described as §2.
Data set [10] deals with CC(=O)OCC1=C(C(=O)O)N2C(=O)[C@@H](NC(=O)Cc3cccs3)[C@H]2SC1. The data set is described as follows: (§3) Ratio of Kcat to Km for Escherichia coli XL1-Blue wild-type VIM-2 beta-lactamase by spectrophotometer.
For data set [11], the system named is CO/N=C(\C(=O)N[C@@H]1C(=O)N2C(C(=O)O)=C(COC(C)=O)CS[C@H]12)c1csc(N)n1. The description is as §3.
Data set [12] relates to CO/N=C(\C(=O)N[C@@H]1C(=O)N2C(C(=O)[O-])=C(C[N+]3(C)CCCC3)CS[C@H]12)c1csc(N)n1. The data set is described as §3.
In data set [13] the test system is CO[C@@]1(NC(=O)Cc2cccs2)C(=O)N2C(C(=O)O)=C(COC(N)=O)CS[C@@H]21. Described as §3.
For data set [14], the system named is C[C@@H](O)[C@H]1C(=O)N2C(C(=O)O)=C(SCCNC=N)C[C@H]12. Described as §3.
Data set [15] relates to O=C(Cc1cccs1)N[C@@H]1C(=O)N2C(C(=O)O)=C(/C=C/c3ccc([N+](=O)[O-])cc3[N+](=O)[O-])CS[C@H]12. The data set is described as §3.
Data set [16] concerns CC(C)(O/N=C(\C(=O)N[C@@H]1C(=O)N2C(C(=O)[O-])=C(C[n+]3ccccc3)CS[C@H]12)c1csc(N)n1)C(=O)O. The data set is described as follows: (§4) Activity of Escherichia coli XL1-Blue wild-type VIM-2 beta-lactamase by spectrophotometer.
Data set [17] has as its system CO/N=C(\C(=O)N[C@@H]1C(=O)N2C(C(=O)O)=C(COC(C)=O)CS[C@H]12)c1csc(N)n1. Described as §4.
The test system of data set [18] is CO/N=C(\C(=O)N[C@@H]1C(=O)N2C(C(=O)[O-])=C(C[N+]3(C)CCCC3)CS[C@H]12)c1csc(N)n1. The data set is described as §4.
For data set [19], the system named is C[C@@H](O)[C@H]1C(=O)N2C(C(=O)O)=C(SCCNC=N)C[C@H]12. Described as §4.
Data set [20] concerns C[C@@H](O)[C@H]1C(=O)N2C(C(=O)O)=C(S[C@@H]3CN[C@H](C(=O)N(C)C)C3)[C@H](C)[C@H]12. The data set is described as §4.
Data set [21] deals with Escherichia coli. The data set is described as follows: Ratio of Kcat to Km for Escherichia coli XL1-Blue VIM-2 A64W mutant beta-lactamase by spectrophotometer. The essentials: (§5)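 Mutant enzyme expressed in E. coli BL21(DE3) in autoinducing ZYP-5052 medium. Purified by anion exchange at pH 7.2, then high-resolution anion exchange at pH 9.2, plus gel filtration in 50 mM HEPES-50 μM ZnSO4 pH 7.5 where needed. Identity confirmed by tryptic peptide mass fingerprint. Steady-state kinetics on β-lactam substrates were run under the conditions used for wild-type VIM-2.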

Data set [22] relates to Escherichia coli. The data set is described as follows: Ratio of Kcat to Km for Escherichia coli XL1-Blue wild-type IMP-1 beta-lactamase by spectrophotometer.
For data set [23], the system named is Escherichia coli. As to the kind of experiment: Activity of Escherichia coli XL1-Blue wild-type IMP-1 beta-lactamase by spectrophotometer.
Data set [24] relates to Escherichia coli. The data set is described as follows: Activity of Escherichia coli XL1-Blue VIM-2 A64W mutant beta-lactamase by spectrophotometer. In short, it runs like this:
as §5

Data set [25] relates to Escherichia coli. As to the kind of experiment: Ratio of Kcat to Km for Escherichia coli XL1-Blue IMP-1 W64A mutant beta-lactamase by spectrophotometer.
The test system of data set [26] is Escherichia coli. The data set is described as follows: Activity of Escherichia coli XL1-Blue IMP-1 W64A mutant beta-lactamase by spectrophotometer.

For the molecule “Metallo-beta-lactamase (Escherichia coli) (from UniProt Q5U7L7)”, the kcat/Km in [1] came out at 1.2e+07 M⁻¹ s⁻¹; in data set [2], 5.8e+06 M⁻¹ s⁻¹; in data set [3], 100000 M⁻¹ s⁻¹; in data set [4], 3.8e+06 M⁻¹ s⁻¹; in [10], 1.2e+07 M⁻¹ s⁻¹; in [11], 5.8e+06 M⁻¹ s⁻¹. In addition, the kcat/Km in data set [12] is 100000 M⁻¹ s⁻¹; in [13] it was 1.2e+06 M⁻¹ s⁻¹; in data set [14] it was 3.8e+06 M⁻¹ s⁻¹; in data set [15], 4.3e+07 M⁻¹ s⁻¹. Further, the Km in data set [5] is 72 µM; in data set [6], 12 µM; in data set [7], over 400 µM; in data set [8], 9 µM; in data set [9] it was 2 µM; in data set [16], 72 µM. Further, the Km in data set [17] was 12 µM; in [18] it was over 400 µM; in data set [19], 9 µM; in [20] it was 2 µM. In addition, the kcat in data set [6] is 70 s⁻¹; in data set [7], over 40 s⁻¹; in [8], 34 s⁻¹; in data set [9], 5 s⁻¹; in [17] it was 70 s⁻¹; in data set [18], over 40 s⁻¹. The kcat in data set [19] was 34 s⁻¹; in data set [20] it was 5 s⁻¹.

On to `CO/N=C(\C(=O)N[C@@H]1C(=O)N2C(C(=O)[O-])=C(C[N+]3(C)CCCC3)CS[C@H]12)c1csc(N)n1`, for which the catalytic efficiency (kcat/Km) with Escherichia coli [21] stood at 120000 M⁻¹ s⁻¹; with Escherichia coli [22] it was 660000 M⁻¹ s⁻¹. For the same molecule, the results for the Km in the data set with Escherichia coli [23] and in the data set on Escherichia coli [24] were 11 µM and over 400 µM, respectively. Moreover, the catalytic constant (kcat) in the data set on Escherichia coli [23] is 7 s⁻¹; in the data set on Escherichia coli [24], over 50 s⁻¹.

As to `C[C@@H](O)[C@H]1C(=O)N2C(C(=O)O)=C(S[C@@H]3CN[C@H](C(=O)N(C)C)C3)[C@H](C)[C@H]12`, the kcat/Km with Escherichia coli [21] stood at 3e+06 M⁻¹ s⁻¹; in the data set on Escherichia coli [22], 500000 M⁻¹ s⁻¹. For the same molecule, the Km in the data set with Escherichia coli [23] was found to be 10 µM; in the data set on Escherichia coli [24] it was 2 µM. Moreover, the results for the kcat with Escherichia coli [23] and in the data set on Escherichia coli [24] were 5 s⁻¹ and 6 s⁻¹, respectively.

For `CC(=O)OCC1=C(C(=O)O)N2C(=O)[C@@H](NC(=O)Cc3cccs3)[C@H]2SC1`, the values for the specificity constant (kcat/Km) in the data set on Escherichia coli [25], in the data set on Escherichia coli [21] and with Escherichia coli [22] were 310000 M⁻¹ s⁻¹, 2.2e+07 M⁻¹ s⁻¹ and 6.4e+06 M⁻¹ s⁻¹, respectively. Besides, the values for the Km in the data set with Escherichia coli [26], in the data set on Escherichia coli [23] and in the data set with Escherichia coli [24] were over 500 µM, 5 µM and 6 µM, respectively. Further, the turnover number (kcat) in the data set on Escherichia coli [26] is over 250 s⁻¹; in the data set on Escherichia coli [23] it was 32 s⁻¹; in the data set on Escherichia coli [24] it was 135 s⁻¹.

On to `CO/N=C(\C(=O)N[C@@H]1C(=O)N2C(C(=O)O)=C(COC(C)=O)CS[C@H]12)c1csc(N)n1`, for which the kcat/Km with Escherichia coli [25] was determined as 1.5e+06 M⁻¹ s⁻¹; in the data set on Escherichia coli [21] it was 3.7e+06 M⁻¹ s⁻¹; with Escherichia coli [22] it was 4.8e+06 M⁻¹ s⁻¹. Moreover, the Michaelis-Menten constant (Km) came out at 61 µM in the data set with Escherichia coli [26], 2.8 µM in the data set on Escherichia coli [23] and 7 µM in the data set on Escherichia coli [24]. Besides, the kcat is 98 s⁻¹ with Escherichia coli [26], 13.4 s⁻¹ in the data set on Escherichia coli [23] and 26 s⁻¹ with Escherichia coli [24].

Regarding `CO[C@@]1(NC(=O)Cc2cccs2)C(=O)N2C(C(=O)O)=C(COC(N)=O)CS[C@@H]21`, the catalytic efficiency (kcat/Km) with Escherichia coli [25] was 900000 M⁻¹ s⁻¹; in the data set with Escherichia coli [22] it was 3e+06 M⁻¹ s⁻¹. The results for the Km in the data set with Escherichia coli [26] and with Escherichia coli [23] were 45 µM and 3 µM, respectively. In addition, the kcat with Escherichia coli [26] came out at 40 s⁻¹; in the data set on Escherichia coli [23] it was 9 s⁻¹.

For the origin of these results see ChEMBL document CHEMBL1687761.
